# Screening data: PubChem BioAssay, The Scripps Research Institute Molecular Screening Center
# HTRA1 inh = HTRA1 (human) protease inhibition. Q92743. recombinant HTRA1, FP-rhodamine activity-based probe, fluorescence polarization. inhibition, % at 5.96 µM. actives 0.5% (n = 340,000). AID 504803; in the data active = inhibition above about 36%;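 note: 0% = enzyme with DMSO and 100% = wells lacking enzyme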
# Target sequence (Q92743 whole entry, looked up): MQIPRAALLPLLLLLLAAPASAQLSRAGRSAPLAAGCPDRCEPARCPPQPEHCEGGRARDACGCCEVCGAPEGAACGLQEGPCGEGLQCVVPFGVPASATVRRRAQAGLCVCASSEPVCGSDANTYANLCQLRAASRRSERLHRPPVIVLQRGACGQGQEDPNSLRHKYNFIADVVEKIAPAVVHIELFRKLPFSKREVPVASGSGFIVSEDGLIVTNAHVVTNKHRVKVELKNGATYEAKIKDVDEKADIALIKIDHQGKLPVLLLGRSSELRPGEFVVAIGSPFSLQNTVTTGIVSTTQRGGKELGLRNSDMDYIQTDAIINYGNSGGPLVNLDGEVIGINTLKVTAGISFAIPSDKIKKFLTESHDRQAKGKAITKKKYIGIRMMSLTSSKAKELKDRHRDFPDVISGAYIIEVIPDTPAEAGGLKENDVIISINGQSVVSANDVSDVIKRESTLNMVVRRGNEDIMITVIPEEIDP
# mABHD4 FP = ABHD4 (mouse) inhibition, primary FP screen. Q8VD66. inhibition, % at 8.92 µM. actives 0.54% (n = 370,000). purified mABHD4, FP-Rh probe fluorescence polarization;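 active = inhibition exceeding the mean over every tested compound plus 3 SD, cut at about 30% in these data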;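 note: 0% = plate median of compound wells and 100% = S159A mutant with DMSO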
#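 system = mouse ABHD4 enzyme, wild type | medium = HEPES pH 7.0, NaCl, Pluronic buffer | also added = FP-Rh probe | incubation = Enzyme–compound pre-incubation 45 min, then probe 60 min, both 25 °C | technique = fluorescence polarization, excitation 525 nm, emission 598 nm, BODIPY TMR filters | controls = S159A mutant high control, sample median low control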
# TCR CD3 inh = blocks the human TCR-CD3 interaction; TAMRA-labeled TCR probe fluorescence, biochemical; actives 0.37% (n = 360,000); inhibition, % at 9.4 µM;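 note: recombinant mutant TCR 2C K166C tagged with TAMRA read by polarization; 0% = receptor in buffer alone and 100% = receptor with positive control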
# DDE Tn7 FP inh = inhibitors of Tn7 peptide binding to human fibrin DD(E); AID 720508; FP displacement of FITC-Tn7 peptide from fibrin DD(E); 0% = median of compound wells per plate; actives 0.13% (n = 370,000); P02675; inhibition, % at 8.3 µM;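 active = inhibition above the mean of compounds falling within the control limits plus 3 SD of them, cut at about 14% in these data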;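 note: 0% = plate median of compound wells and 100% = 10 µM Aha-Tn7 peptide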
#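 Assay system: human fibrin DD(E). Input: DD(E) 2 µM final. Medium: Tris buffer with calcium and detergent, pH 7.8. Compound dosing: single point at 8.3 µM. Timing: 10 min plus 3 h, room temperature. Technique: fluorescence polarization of the labelled Tn7 tracer. Read-out: percent inhibition. Replicates: singlicate testing.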
# SIAE inh = inhibitors of human sialic acid acetylesterase SIAE; Q9HAT2; SIAE FP-Rh probe binding, fluorescence polarization; inhibition, % at 9.66 µM; actives 0.69% (n = 370,000); AID 1053197;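 active = inhibition above a cutoff: mean of compounds within the control limits plus 3 SD of those, cut at about 17% in these data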;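 note: 0% = plate median of compound wells and 100% = probe without SIAE protein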
# Tn6 DDE FP = disrupts Tn6 cyclic peptide binding to fibrin D-Dimer-E complex. Fibrin DD(E) TRITC-Tn6 fluorescence polarization displacement. inhibition, % at 8.3 µM. actives 0.21% (n = 370,000);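 active = inhibition above a per-campaign cutoff: mean of compounds within control limits plus 3 SD, cut at about 15% in these data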;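 note: 0% = median of all compound wells on the plate and 100% = blocking peptide control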
# HTRA1 inh conf = HTRA1 (human) inhibition, confirmation | AID 540248 | actives 66% (n = 1,600) | shares compounds with HTRA1 inh | recombinant HTRA1, FP-rhodamine activity-based probe, fluorescence polarization | inhibition, % at 5.96 µM;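 active = mean inhibition over three repeats above a set limit taken from the earlier primary screen, cut at about 37% in these data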;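 note: 0% = HTRA1 with DMSO and 100% = wells lacking HTRA1; inhibitors block probe binding so polarization drops and inhibition rises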
# BSA TAMRA ctr = BSA probe counter-screen for TCR-CD3 inhibitors | shares compounds with TCR CD3 inh | TAMRA-labeled BSA probe fluorescence counterscreen | inhibition, % at 9.4 µM | actives 10% (n = 1,200) | AID 652035; in the data active = inhibition above about 23%;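 note: 0% = buffer low control and 100% = reference high control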
# TCR-CD3 conf = confirmation of human TCR-CD3 interaction inhibitors. AID 652036. TAMRA-labeled TCR probe fluorescence binding assay. actives 48% (n = 1,200). inhibition, % at 9.4 µM. shares compounds with TCR CD3 inh
# DDE Tn7 confirm = DD(E)-Tn7 binding inhibition, FP confirmation | shares compounds with DDE Tn7 FP inh | FP displacement of TRITC-Tn7 peptide from DD(E); 0% set at plate's compound-well median | inhibition, % at 8.3 µM | actives 5% (n = 460);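 active = inhibition above the campaign cutoff, the mean of compounds within control limits plus 3 SD, cut at about 14% in these data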;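 note: 100% = median FP of high control wells holding Aha-Tn7 inhibitor peptide; displacers lower polarization since freed probe rises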
# Tn7 DDE ctr = DD(E)-Tn7 binding inhibition, counter-screen. fibrin DD(E), TRITC-Tn7 probe displacement, fluorescence polarization. shares compounds with DDE Tn7 FP inh. inhibition, % at 8.3 µM. actives 3% (n = 460);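 active = inhibition above the cutoff, the mean of compounds lying between the control bounds plus 3 SD of those compounds, cut at about 17% in these data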;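 note: 0% = median of compound sample wells and 100% = excess unlabeled Aha-Tn7 peptide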
# Tn6 DDE ctr = DD(E)-Tn6 binding inhibition, counter-screen | shares compounds with Tn6 DDE FP | inhibition, % at 8.3 µM | Fibrin DD(E), TRITC-Tn6 fluorescence polarization displacement; 0% = median of compound wells, not DMSO | actives 2% (n = 680) | AID 720621;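 active = inhibition above the mean of test compounds lying between the control limits plus 3 SD of those, cut at about 14% in these data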;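 note: 0% = median of compound wells and 100% = wells with Aha-Tn7 blocking peptide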
# DDE Tn6 confirm = confirmation of inhibitors of Tn6 binding to human fibrin DD(E); shares compounds with Tn6 DDE FP; FP displacement of TRITC-Tn6 peptide from DD(E); 0% = per-plate median of test wells; inhibition, % at 8.3 µM; actives 10% (n = 680); AID 720631;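 active = inhibition above the mean of compounds lying within the control limits plus 3 SD, cut at about 16% in these data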;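 note: 100% = high control wells holding a competing inhibitor peptide at 10 µM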
# mABHD4 conf = confirmation of mouse ABHD4 inhibitors. inhibition, % at 8.92 µM. shares compounds with mABHD4 FP. purified mABHD4, FP-Rh probe fluorescence polarization. actives 55% (n = 1,800);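 active = mean inhibition across replicates above the hit cutoff set in the primary screen, cut at about 30% in these data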;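 note: 0% = wild-type ABHD4 with DMSO and 100% = catalytically dead S159A mutant with DMSO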
# SIAE inh conf = human SIAE inhibition, confirmation. shares compounds with SIAE inh. SIAE FP-Rh activity-based probe, fluorescence polarization. inhibition, % at 9.66 µM. actives 13% (n = 2,300). AID 1117263;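 active = mean inhibition of the replicates above the hit cutoff set in the primary screen, cut at about 17% in these data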;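 note: 0% = SIAE with DMSO and probe and 100% = probe without SIAE; inhibitors lower polarization as more probe stays unbound to SIAE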
# Active calls of the source: *; nt = no result shown; + = active, no number. Rows were chosen to be rich in hits. Some 1.8% of all compounds tested hit in one or more screens of this group. Cut-off read from the data, not from the text of the source, unless noted: active = inhibition above about 19%; inactive = the rest.
SMILES,HTRA1 inh,mABHD4 FP,TCR CD3 inh,DDE Tn7 FP inh,SIAE inh,Tn6 DDE FP,HTRA1 inh conf,mABHD4 conf,SIAE inh conf,others
c1ccc(-c2cc3c(ccc4nonc43)nn2)cc1,0,1,-5,7,-2,-1,nt,nt,nt,
Cc1ccc(-n2c(O)c(/C=N/Nc3ccc(S(=O)(=O)N4CCOCC4)cc3[N+](=O)[O-])c3ccccc3c2=O)c(C)c1,48*,26,-8,1,21*,-6,156*,nt,0,
Cn1c2ccccc2c2cc(/C=N/NC(=O)c3cc(O)ccc3O)ccc21,64*,52*,43*,5,50*,-16,64*,0,5,BSA TAMRA ctr=-18;TCR-CD3 conf=23*
CS(=O)(=O)N1c2ccccc2C[C@H]1Cc1cc2ccccc2o1,nt,-2,nt,-6,-2,-1,nt,nt,nt,
COc1ccc(OC)c(N)c1,66*,41*,23*,1,28*,13,25,24,14,BSA TAMRA ctr=22;TCR-CD3 conf=18
C/C(=N\NC(=O)c1c(C)nc2ccccn12)c1ccccc1F,7,4,-1,5,-4,8,nt,nt,nt,
O=C(NCc1ccccc1Cl)C1CCCN(c2nc3ccccc3o2)C1 (configuration not stated),nt,5,nt,1,2,-5,nt,nt,nt,
O=c1c(O)cccc2cc(O)c(O)c(O)c12,58*,55*,93*,-6,24*,-2,60*,52*,18*,BSA TAMRA ctr=-4;TCR-CD3 conf=81*
O=C(O)[C@@H]1[C@H]2C[C@H]3c4[nH]c5ccccc5c4CCN3C[C@@H]2CC[C@@H]1O,45*,39*,46*,-1,24*,13,7,32*,15,BSA TAMRA ctr=8;TCR-CD3 conf=5
Oc1ccc(C=Nc2ccc(N3CCOCC3)cc2)c(O)c1,35,27,-5,-2,6,4,nt,nt,nt,
CCN1/C(=C/C=C/c2sc3ccccc3[n+]2CC)Sc2ccccc21,-141,nt,nt,nt,nt,nt,nt,nt,nt,
O=C(N/N=C/c1c(O)ccc2ccccc12)c1ccc(CO)nc1,48*,23,34*,-10,35*,-4,46*,nt,12,BSA TAMRA ctr=-16;TCR-CD3 conf=25*
C[C@@H]1OC(C2CCCCC2)N(C)[C@H]2C[C@H]3c4[nH]c5cccc(-c6cccc(F)c6)c5c4CCN3C(=O)[C@@H]12 (some centres not stated),nt,5,nt,-2,-2,3,nt,nt,nt,
Oc1ccc2ccccc2c1/C=C/c1ccc2c(Br)cc(Br)c(O)c2n1,66*,34*,-9,-6,23*,-24,69*,21,16,
C=CCn1cc(/C=N/Nc2nc3ccccc3[nH]2)c2ccccc21,41*,25,-1,-3,56*,-15,42*,nt,53*,
Cc1ccc2c(c1)N(CCCC(=O)NCc1c(F)cccc1F)C(=O)CO2,nt,-6,nt,9,-2,4,nt,nt,nt,
C/C(CC(=O)N1CCCC1)=N\NC(=O)c1cc2ccccc2cc1O,48*,36*,6,6,17*,-4,31,27,-1,
COC(=O)c1ccc(N)cc1O,-4,-2,-2,-4,8,-10,nt,nt,nt,
O=C(COc1ccc2ccccc2c1)Nc1cccc(C(=O)Nc2ccccc2C(=O)O)c1,-116,-149,9,-4,-89,-5,nt,nt,nt,
Oc1ccc(NCc2ccccc2OCc2ccccc2)cc1,49*,81*,26*,-3,39*,14,25,27,5,BSA TAMRA ctr=0;TCR-CD3 conf=-1
Cc1cc(C(=O)NNc2cc(Cl)ccc2Cl)no1,-3,0,1,2,12,1,nt,nt,nt,
O=C(c1ccc([N+](=O)[O-])cc1)N1CCCC1,3,0,-4,4,-5,0,nt,nt,nt,
COc1cccc2c1C(=O)c1c(O)c3c(c(O)c1C2=O)CC(O)(C(=O)CO)CC3OC1CC(N(C)C)C(O)C(C)O1 (configuration not stated),68*,79*,148*,16*,61*,+,66*,61*,40*,BSA TAMRA ctr=167*;TCR-CD3 conf=136*;DDE Tn7 confirm=-7;Tn7 DDE ctr=93*;Tn6 DDE ctr=-7;DDE Tn6 confirm=93*
CCCCCCn1c(=O)[nH]c2nc3cc(N)c(C)cc3nc2c1=O,64*,49*,11,30*,18*,-11,15,39*,9,DDE Tn7 confirm=0;Tn7 DDE ctr=7
O=C(N/N=C/c1ccc(O)c(O)c1)c1cc(-c2ccccc2)nc2ccccc12,63*,22,11,-10,19*,-8,76*,nt,-13,
C[C@H](O)[C@@H]1CN2CCc3ccc(N4CCOCC4)cc3[C@@H]2C[C@@H]1N(C)CC1CCCCC1,nt,8,nt,-1,3,-10,nt,nt,nt,
